ChEMBL document CHEMBL5046302, “Identification and Evaluation of Brominated Carbazoles as a Novel Antibiotic Adjuvant Scaffold in MRSA” (2022)
The source made the active and inactive calls. No cut-off for these calls is given here.

Legend:
Type in all cases: functional
Staphylococcus aureus [1] = assay: Potentiation of oxacillin induced antibacterial activity against methicillin-resistant Staphylococcus aureus ATCC 43300 assessed as oxacillin MIC at 50 uM after 18 hrs by CLSI protocol based broth microdilution assay
Staphylococcus aureus [2] = assay: Potentiation of oxacillin induced antibacterial activity against methicillin-resistant Staphylococcus aureus USA300 assessed as oxacillin MIC at 50 uM after 18 hrs by CLSI protocol based broth microdilution assay
Staphylococcus aureus [3] = assay: Potentiation of oxacillin induced antibacterial activity against methicillin-resistant Staphylococcus aureus USA300 assessed as fold change in oxacillin MIC at 50 uM after 18 hrs by CLSI protocol based broth microdilution assay
Staphylococcus aureus [4] = assay: Potentiation of oxacillin induced antibacterial activity against methicillin-resistant Staphylococcus aureus USA100 assessed as oxacillin MIC at 50 uM after 18 hrs by CLSI protocol based broth microdilution assay
Staphylococcus aureus [5] = assay: Potentiation of oxacillin induced antibacterial activity against methicillin-resistant Staphylococcus aureus COL assessed as oxacillin MIC at 50 uM after 18 hrs by CLSI protocol based broth microdilution assay
Staphylococcus aureus [6] = assay: Potentiation of oxacillin induced antibacterial activity against methicillin-resistant Staphylococcus aureus USA 100 assessed as fold change in oxacillin MIC at 50 uM after 18 hrs by CLSI protocol based broth microdilution assay
Staphylococcus aureus [7] = assay: Potentiation of oxacillin induced antibacterial activity against methicillin-resistant Staphylococcus aureus COL assessed as fold change in oxacillin MIC at 50 uM after 18 hrs by CLSI protocol based broth microdilution assay
Staphylococcus aureus [8] = assay: Antibacterial activity against methicillin-resistant Staphylococcus aureus ATCC 43300 assessed as inhibition of bacterial growth after 18 hrs by CLSI protocol based broth microdilution assay
How it was run: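 Broth microdilution MIC of carbazole alone vs MRSA ATCC 43300, tested up to 200 μM.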

Staphylococcus aureus [9] = assay: Potentiation of oxacillin induced antibacterial activity against methicillin-resistant Staphylococcus aureus ATCC 43300 assessed as fold change in oxacillin MIC at 50 uM after 18 hrs by CLSI protocol based broth microdilution assay
Staphylococcus aureus [10] = assay: Potentiation of oxacillin induced antibacterial activity against methicillin-resistant Staphylococcus aureus ATCC 43300 assessed as oxacillin MIC at 25 uM after 18 hrs by CLSI protocol based broth microdilution assay
Staphylococcus aureus [11] = assay: Upregulation of blaZ gene expression in methicillin-resistant Staphylococcus aureus ATCC 43300 by RT-PCR method
Staphylococcus aureus [12] = assay: Upregulation of mecA gene expression in methicillin-resistant Staphylococcus aureus USA100 by RT-PCR method
Staphylococcus aureus [13] = assay: Antibacterial activity against methicillin-resistant Staphylococcus aureus USA300 harboring stk1 deletion mutant co-transfected with a plasmid bearing stk1 assessed as inhibition of bacterial growth after 18 hrs in presence of oxacillin by CLSI protocol based broth microdilution assay
How it was run: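 USA300 Δstk1 strain carrying induced stk1 (Δ/+stk1). […] Fold change in MIC taken relative to oxacillin alone.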

Staphylococcus aureus [14] = assay: Upregulation of mecA gene expression in methicillin-resistant Staphylococcus aureus ATCC 43300 by RT-PCR method
Staphylococcus aureus [15] = assay: Antibacterial activity against methicillin-resistant Staphylococcus aureus USA300 assessed as inhibition of bacterial growth after 18 hrs in presence of oxacillin by CLSI protocol based broth microdilution assay
Staphylococcus aureus [16] = assay: Antibacterial activity against methicillin-resistant Staphylococcus aureus COL assessed as inhibition of bacterial growth after 18 hrs in presence of oxacillin by CLSI protocol based broth microdilution assay
Staphylococcus aureus [17] = assay: Upregulation of mecA gene expression in methicillin-resistant Staphylococcus aureus USA300 by RT-PCR method
Staphylococcus aureus [18] = assay: Upregulation of blaZ gene expression in methicillin-resistant Staphylococcus aureus USA100 by RT-PCR method
Staphylococcus aureus [19] = assay: Antibacterial activity against methicillin-resistant Staphylococcus aureus USA300 harboring stk1 deletion mutant assessed as inhibition of bacterial growth after 18 hrs in presence of oxacillin by CLSI protocol based broth microdilution assay
How it was run: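 USA300 Δstk1 mutant. Oxacillin MIC (µg mL⁻¹) was read with each carbazole held at a fixed 25 or 50 µM, and compared with oxacillin alone in the same strain. Fold change in MIC was taken as alone over cotreated. The parent USA300 and the stk1-complemented (Δ/+stk1) strains were run alongside.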

Staphylococcus aureus [20] = assay: Antibacterial activity against methicillin-resistant Staphylococcus aureus USA100 assessed as inhibition of bacterial growth after 18 hrs in presence of oxacillin by CLSI protocol based broth microdilution assay
Staphylococcus aureus [21] = assay: Upregulation of mecA gene expression in methicillin-resistant Staphylococcus aureus COL by RT-PCR method
Staphylococcus aureus [22] = assay: Potentiation of oxacillin induced antibacterial activity against methicillin-resistant Staphylococcus aureus USA100 assessed as oxacillin MIC at 10 uM after 18 hrs by CLSI protocol based broth microdilution assay
Staphylococcus aureus [23] = assay: Potentiation of oxacillin induced antibacterial activity against methicillin-resistant Staphylococcus aureus COL assessed as oxacillin MIC at 10 uM after 18 hrs by CLSI protocol based broth microdilution assay
Staphylococcus aureus [24] = assay: Potentiation of oxacillin induced antibacterial activity against methicillin-resistant Staphylococcus aureus USA300 assessed as fold change in oxacillin MIC at 10 uM after 18 hrs by CLSI protocol based broth microdilution assay
Staphylococcus aureus [25] = assay: Potentiation of oxacillin induced antibacterial activity against methicillin-resistant Staphylococcus aureus COL assessed as fold change in oxacillin MIC at 10 uM after 18 hrs by CLSI protocol based broth microdilution assay
Staphylococcus aureus [26] = assay: Potentiation of oxacillin induced antibacterial activity against methicillin-resistant Staphylococcus aureus USA100 assessed as fold change in oxacillin MIC at 10 uM after 18 hrs by CLSI protocol based broth microdilution assay
Staphylococcus aureus [27] = assay: Potentiation of oxacillin induced antibacterial activity against methicillin-resistant Staphylococcus aureus ATCC 43300 assessed as oxacillin MIC at 10 uM after 18 hrs by CLSI protocol based broth microdilution assay
Staphylococcus aureus [28] = assay: Potentiation of oxacillin induced antibacterial activity against methicillin-resistant Staphylococcus aureus ATCC 43300 assessed as fold change in oxacillin MIC at 10 uM after 18 hrs by CLSI protocol based broth microdilution assay
Staphylococcus aureus [29] = assay: Potentiation of oxacillin induced antibacterial activity against methicillin-resistant Staphylococcus aureus USA300 assessed as oxacillin MIC at 10 uM after 18 hrs by CLSI protocol based broth microdilution assay

| Compound | MIC (Staphylococcus aureus [1]) | MIC (Staphylococcus aureus [2]) | fold change (FC) (Staphylococcus aureus [3]) | MIC (Staphylococcus aureus [4]) | MIC (Staphylococcus aureus [5]) | fold change (FC) (Staphylococcus aureus [6]) | fold change (FC) (Staphylococcus aureus [7]) | MIC (Staphylococcus aureus [8]) | fold change (FC) (Staphylococcus aureus [9]) | also measured |
| --- | --- | --- | --- | --- | --- | --- | --- | --- | --- | --- |
| Ic1ccc2[nH]c3ccccc3c2c1 | 16 µg/mL | 16 µg/mL | 2 | 128 µg/mL | 512 µg/mL | 2 | 1 | > 200 µM | 2 | – |
| Brc1ccc2[nH]c3ccccc3c2c1 | 32 µg/mL | 32 µg/mL | 1 | 128 µg/mL | 512 µg/mL | 2 | 1 | > 200 µM | 1 | – |
| COc1ccc2[nH]c3ccc(OC)cc3c2c1 | 64 µg/mL | 64 µg/mL | >1 | 256 µg/mL | 512 µg/mL | 1 | 1 | > 200 µM | 0.5 | – |
| Brc1ccc2c(c1)[nH]c1ccccc12 | 16 µg/mL | 32 µg/mL | 1 | 128 µg/mL | 512 µg/mL | 2 | 1 | > 200 µM | 2 | – |
| Nc1ccc2[nH]c3ccc(N)cc3c2c1 | 32 µg/mL | 16 µg/mL | 1 | 256 µg/mL | 512 µg/mL | 1 | 1 | > 200 µM | 1 | – |
| Oc1cccc2[nH]c3ccccc3c12 | 32 µg/mL | 32 µg/mL | 1 | 256 µg/mL | 512 µg/mL | 1 | 1 | > 200 µM | 1 | – |
| Brc1ccc2c(c1)[nH]c1cc(Br)ccc12 | 8 µg/mL | 8 µg/mL | 4 | 64 µg/mL | 256 µg/mL | 4 | 2 | > 200 µM | 4 | – |
| CC(C(=O)O)c1ccc2c(c1)[nH]c1ccc(Cl)cc12 (stereo not given) [CARPROFEN] | – | 16 µg/mL | 1 | 256 µg/mL | 512 µg/mL | 1 | 1 | 100 µM | – | MIC (Staphylococcus aureus [10]): 32 µg/mL |
| Cc1onc(-c2ccccc2)c1C(=O)N[C@@H]1C(=O)N2[C@@H]1SC(C)(C)[C@@H]2C(=O)O [OXACILLIN] | – | – | – | – | – | – | – | 32 µg/mL | – | Activity (Staphylococcus aureus [11]): Active; Activity (Staphylococcus aureus [12]): Active; MIC (Staphylococcus aureus [13]): 4 µg/mL; Activity (Staphylococcus aureus [14]): Active; MIC (Staphylococcus aureus [15]): 32 µg/mL; MIC (Staphylococcus aureus [16]): 512 µg/mL; Activity (Staphylococcus aureus [17]): Active; Activity (Staphylococcus aureus [18]): Active; MIC (Staphylococcus aureus [19]): 0.25 µg/mL; MIC (Staphylococcus aureus [20]): 256 µg/mL; Activity (Staphylococcus aureus [21]): Active |
| Clc1ccc2c(c1)[nH]c1ccccc12 | 16 µg/mL | 16 µg/mL | 1 | 128 µg/mL | 512 µg/mL | 2 | 2 | > 200 µM | 2 | – |
| Fc1ccc2[nH]c3ccccc3c2c1 | 16 µg/mL | 32 µg/mL | 1 | 128 µg/mL | 512 µg/mL | 2 | 1 | > 200 µM | 2 | – |
| CC(C)(O/N=C(\C(=O)N[C@@H]1C(=O)N2C(C(=O)[O-])=C(C[n+]3ccccc3)CS[C@H]12)c1csc(N)n1)C(=O)O [CEFTAZIDIME] | – | – | – | – | – | – | – | 128 µg/mL | – | MIC (Staphylococcus aureus [15]): 512 µg/mL; MIC (Staphylococcus aureus [16]): 1020 µg/mL; MIC (Staphylococcus aureus [20]): 1020 µg/mL |
| Clc1ccc2[nH]c3ccc(Cl)cc3c2c1 | – | – | – | – | – | – | – | 50 µM | – | MIC (Staphylococcus aureus [22]): 256 µg/mL; MIC (Staphylococcus aureus [23]): 128 µg/mL; fold change (FC) (Staphylococcus aureus [24]): 2; fold change (FC) (Staphylococcus aureus [25]): 4; fold change (FC) (Staphylococcus aureus [26]): 1; MIC (Staphylococcus aureus [27]): 16 µg/mL; fold change (FC) (Staphylococcus aureus [28]): 1; MIC (Staphylococcus aureus [29]): 16 µg/mL |
| COc1cccc(OC)c1C(=O)N[C@@H]1C(=O)N2[C@@H]1SC(C)(C)[C@@H]2C(=O)O [METHICILLIN] | – | – | – | – | – | – | – | 4 µg/mL | – | MIC (Staphylococcus aureus [15]): 32 µg/mL; MIC (Staphylococcus aureus [16]): 1020 µg/mL; MIC (Staphylococcus aureus [20]): 512 µg/mL |
| CO[C@@]1(NC(=O)Cc2cccs2)C(=O)N2C(C(=O)O)=C(COC(N)=O)CS[C@@H]21 [CEFOXITIN] | – | – | – | – | – | – | – | 64 µg/mL | – | MIC (Staphylococcus aureus [15]): 32 µg/mL; MIC (Staphylococcus aureus [16]): 256 µg/mL; MIC (Staphylococcus aureus [20]): 256 µg/mL |
| CC1(C)S[C@@H]2[C@H](NC(=O)[C@H](N)c3ccccc3)C(=O)N2[C@H]1C(=O)O [AMPICILLIN] | – | – | – | – | – | – | – | 32 µg/mL | – | MIC (Staphylococcus aureus [15]): 8 µg/mL; MIC (Staphylococcus aureus [16]): 32 µg/mL; MIC (Staphylococcus aureus [20]): 32 µg/mL |
| c1ccc2c(c1)[nH]c1ccccc12 [CARBAZOLE] | 32 µg/mL | 32 µg/mL | 1 | 256 µg/mL | 512 µg/mL | 1 | 1 | > 200 µM | 1 | – |
